Measured values as given in PMC9418647 (European Journal of Drug Metabolism and Pharmacokinetics, 2022).

Tests used:
[1] = cited from earlier work
[2] = finerenone 20 mg; cited from earlier work
OATP1B3 = biological target: T1, OATP1B3 (Homo sapiens, UniProt Q9NPD5); experiment: Uptake assay for OATP1B3 inhibition in HEK-OATP1B3 cells; assay type: in vitro ADME
T1 sequence (Q9NPD5 1-702): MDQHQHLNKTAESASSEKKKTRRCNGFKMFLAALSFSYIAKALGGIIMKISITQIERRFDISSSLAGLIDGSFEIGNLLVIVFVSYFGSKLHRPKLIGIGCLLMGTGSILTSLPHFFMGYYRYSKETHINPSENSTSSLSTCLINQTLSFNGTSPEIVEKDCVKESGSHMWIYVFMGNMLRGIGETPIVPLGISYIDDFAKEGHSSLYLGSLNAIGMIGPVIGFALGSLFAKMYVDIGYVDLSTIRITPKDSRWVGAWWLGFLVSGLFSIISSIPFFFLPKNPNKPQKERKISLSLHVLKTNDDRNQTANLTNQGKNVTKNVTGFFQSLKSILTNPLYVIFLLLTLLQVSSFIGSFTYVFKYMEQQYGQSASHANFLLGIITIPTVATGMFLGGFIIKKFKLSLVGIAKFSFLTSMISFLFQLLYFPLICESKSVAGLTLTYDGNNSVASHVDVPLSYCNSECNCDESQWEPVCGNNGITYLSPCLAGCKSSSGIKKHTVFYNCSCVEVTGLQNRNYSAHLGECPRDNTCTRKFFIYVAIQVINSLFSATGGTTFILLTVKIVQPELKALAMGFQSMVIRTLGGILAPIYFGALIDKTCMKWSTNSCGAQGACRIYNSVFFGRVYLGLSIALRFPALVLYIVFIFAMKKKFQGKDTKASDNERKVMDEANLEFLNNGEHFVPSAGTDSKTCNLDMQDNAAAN
In short: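 Transporter-mediated transport measured across a test-compound concentration range. Where inhibition stayed below 50% at the top concentration, IC50 was reported as greater than the highest tested concentration.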

OATP1B1 = biological target: T2, OATP1B1 (Homo sapiens, UniProt Q9Y6L6); experiment: Uptake assay for OATP1B1 inhibition in HEK-OATP1B1 cells; assay type: in vitro ADME
T2 sequence (Q9Y6L6 1-691): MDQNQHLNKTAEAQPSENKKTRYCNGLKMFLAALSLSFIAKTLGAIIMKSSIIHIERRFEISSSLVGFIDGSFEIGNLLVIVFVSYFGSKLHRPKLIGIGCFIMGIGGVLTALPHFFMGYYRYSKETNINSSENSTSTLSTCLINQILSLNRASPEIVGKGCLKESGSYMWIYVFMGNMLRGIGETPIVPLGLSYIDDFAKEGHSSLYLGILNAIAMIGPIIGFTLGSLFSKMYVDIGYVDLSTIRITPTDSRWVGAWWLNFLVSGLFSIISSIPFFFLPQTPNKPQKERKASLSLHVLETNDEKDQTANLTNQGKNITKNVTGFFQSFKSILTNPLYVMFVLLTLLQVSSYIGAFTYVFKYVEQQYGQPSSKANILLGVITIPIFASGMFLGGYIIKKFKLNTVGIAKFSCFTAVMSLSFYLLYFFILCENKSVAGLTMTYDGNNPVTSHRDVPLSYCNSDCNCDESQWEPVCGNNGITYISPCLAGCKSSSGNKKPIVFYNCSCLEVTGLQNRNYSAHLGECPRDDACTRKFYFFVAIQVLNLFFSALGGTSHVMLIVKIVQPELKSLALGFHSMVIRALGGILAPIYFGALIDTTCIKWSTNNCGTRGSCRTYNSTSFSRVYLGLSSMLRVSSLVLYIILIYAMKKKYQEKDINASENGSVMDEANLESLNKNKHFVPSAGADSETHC
In short: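 OATP1B1 uptake measured across a test-compound concentration range. IC50 reported as greater than the top concentration if inhibition stayed below 50%, and that concentration was then used in the calculation. AUC ratio estimated by the basic static model, assuming substrate clearance runs solely via the transporter.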

[3] = cited from earlier work; remark: listed apart in the source
[4] = Clinical study: safety and tolerability; assay type: in vivo, human
In short: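 Healthy men given finerenone 40 mg once daily for 10 days, with rosuvastatin. Supine BP, HR and 12-lead ECG recorded after 15 min rest, pre-dose and up to 24 h post-dose. Haematology and chemistry including serum electrolytes taken pre-dose and at 24 and 48 h, except after separated dosing. Adverse events elicited with non-leading questions through follow-up.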

SMILES: CC1=NN(c2ccc(C)c(C)c2)C(=O)/C1=N\Nc1cccc(-c2cccc(C(=O)O)c2)c1O [eltrombopag]
- rosuvastatin AUC ratio [1]: 1.55
- rosuvastatin Cmax ratio [1]: 2.03

SMILES: CO[C@H]1/C=C/O[C@@]2(C)Oc3c(C)c(O)c4c(O)c(c(/C=N/N5CCN(C)CC5)c(O)c4c3C2=O)NC(=O)/C(C)=C\C=C\[C@H](C)[C@H](O)[C@@H](C)[C@@H](O)[C@@H](C)[C@H](OC(C)=O)[C@@H]1C [rifampicin]
- CP-I AUC ratio [1]: 4.0
- CP-III AUC ratio [1]: 3.3
- rosuvastatin AUC ratio [1]: 5.0

SMILES: CCOc1ncc(C)c2c1[C@H](c1ccc(C#N)cc1OC)C(C(N)=O)=C(C)N2 [Finerenone, finerenone]
- effect on repaglinide (CYP2C8 and OATP substrate) [2]: no effect
- IC50 (OATP1B3): > 10 µM
- IC50 (OATP1B1): 3.2 µM
- predicted AUC ratio (AUCR), inhibition of OATP1B1 (OATP1B1; basic model R = 1 + [I]inlet,max,u (or Cmax,u)/IC50): 1.182
- absolute bioavailability [3]: 43.5%
- administered dose excreted in feces [3]: approximately 20%
- administered dose excreted in urine [3]: About 80%
- dose excreted unchanged in feces [3]: < 0.2%
- dose excreted unchanged in urine [3]: < 1%
- share of metabolic clearance by CYP3A4 ([3]; remainder attributable to CYP2C8): about 90%
- changes in potassium levels ([4]; finerenone 40 mg): no relevant changes in potassium levels
- serious or severe adverse events ([4]; finerenone 40 mg alone or with rosuvastatin): no serious or severe AEs
- tolerability ([4]; repeated doses of finerenone 40 mg once daily, healthy male volunteers): well tolerated

SMILES: CC(C)c1nc(N(C)S(C)(=O)=O)nc(-c2ccc(F)cc2)c1/C=C/[C@@H](O)C[C@@H](O)CC(=O)O [Rosuvastatin, rosuvastatin]
- Tmax (expected) [1]: approximately 5 h

SMILES: Cc1ccc(C)c(OCCCC(C)(C)C(=O)O)c1 [gemfibrozil]
- increase of rosuvastatin AUC [1]: 1.88 fold
- increase of rosuvastatin Cmax [1]: 2.21 fold
